Our source for the folding enthalpy and Tm values is the array DNA melting data of Ke et al. (doi:10.1101/2024.01.08.574731).

Data set [1] can be described thus: folding enthalpy; higher = less favourable; fluorescence melt of hairpins on a sequencing array, two-state fit. As to conditions: sodium 0.088 M. A digest of the protocol: (§1)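 Folding enthalpy and melting temperature were estimated with bootstrapped two-state fits and combined across four replicates by inverse-variance weighting, with fitted temperatures raised by 9.35 °C to match UV melts. The data were Cy3 fluorescence of library hairpins, with annealed Cy3 and quencher oligos, on a sequenced MiSeq flow cell in 50 mM Na-HEPES pH 8.0, 25 mM NaCl, imaged in 2.5 °C steps up to 60 °C and normalised to pre-quench Cy3 and control constructs.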

Data set [2] is described as follows: melting temperature; fluorescence melt of hairpins on a sequencing array, two-state fit, raised by 9.35 °C to match UV melts. The conditions noted are these: sodium 0.088 M. The gist of the method: as §1

On to GCTGACGAAAGTCCCAGC ((((((....)))..))), for which, in data set [1], the folding enthalpy was -14.2 kcal/mol. For the same sequence, in data set [2], the Tm came to 36.7 °C.

Consider GCCAATCGAAAGATGGC (((.(((....)))))), for which the folding enthalpy in data set [1] was -35.5 kcal/mol. For the same sequence, the Tm in data set [2] was 55.4 °C.

GATCCTTCACAGGATC ((((((....)))))): the folding enthalpy in data set [1] was -34.7 kcal/mol. For the same sequence, the Tm in data set [2] was found to be 51.7 °C.

As to GGAAACGAAAGTTCGTCC ((((((....)))..))), the folding enthalpy in data set [1] was -13 kcal/mol. For the same sequence, the Tm in data set [2] is 24.8 °C.

Consider GATCCGTTCTCGGATC ((((((....)))))), for which, in data set [1], the folding enthalpy is -42.2 kcal/mol. For the same sequence, the Tm in data set [2] was 60.7 °C.

On to GATCGTCGATACGATC ((((((....)))))), for which, in data set [1], the folding enthalpy is -38.5 kcal/mol. Moreover, in data set [2], the Tm is 54.7 °C.

For the sequence GATCGCGCGGGCGATC ((((((....)))))), in data set [1], the folding enthalpy is -32.9 kcal/mol. In data set [2], the Tm turned out to be 67.2 °C.

For the sequence GGAGTGCGAAAGCAATCC (((.(((....))).))), the folding enthalpy in data set [1] is -35.7 kcal/mol. Further, the Tm in data set [2] was determined as 60.1 °C.

On to GGTGACGAAAGTCCACC ((((((....))).))), for which the folding enthalpy in data set [1] was -25.9 kcal/mol. Also, the Tm in data set [2] was found to be 50.8 °C.

Turning to GTATCCGGAAACGGATGC (.(((((....))))).), the folding enthalpy in data set [1] was -28.3 kcal/mol. The Tm in data set [2] came out at 53 °C.

Turning to GCATTCGAAAGAATCTGC ((((((....)))..))), the folding enthalpy in data set [1] is -21.5 kcal/mol. The Tm in data set [2] was 34.5 °C.

As to GCCCCGCGAAAGCGAAGC ((..(((....)))..)), the folding enthalpy in data set [1] was -8.06 kcal/mol. For the same sequence, in data set [2], the Tm amounted to 39.2 °C.

As for GATGACCGAAAGGTTATC (((.(((....))).))), in data set [1], the folding enthalpy is -36.2 kcal/mol. In addition, the Tm in data set [2] amounted to 51 °C.

GCGCCGGGAAACCGGTGC ((.((((....)))).)): the folding enthalpy in data set [1] was -31.5 kcal/mol. The Tm in data set [2] worked out at 69 °C.

With GCGGACGGAAACGTTCGC (((.(((....))).))), the folding enthalpy in data set [1] was -44.9 kcal/mol. The Tm in data set [2] was found to be 64.2 °C.

As to GATCGCGGAAACGTGGTC ((.(.((....)).).)), the folding enthalpy in data set [1] was -26.7 kcal/mol. The Tm in data set [2] was 43.6 °C.

For GGTCGGGGAAACTCGGCC ((.((.(....).)).)), in data set [1], the folding enthalpy is -34 kcal/mol. Besides, in data set [2], the Tm amounted to 49.1 °C.

As for GCGACCGAAAGGTCCGC ((((((....))).))), in data set [1], the folding enthalpy was -18.5 kcal/mol. For the same sequence, the Tm in data set [2] was determined as 66.4 °C.

For the sequence GTGACCGCGAAAGCGCAC (((..(((....)))))), the folding enthalpy in data set [1] was -8.65 kcal/mol. For the same sequence, the Tm in data set [2] came out at 40.3 °C.

As for GTGTCAACGAAAGTTCAC (((..(((....)))))), in data set [1], the folding enthalpy was -8.71 kcal/mol. In data set [2], the Tm worked out at 29.8 °C.

For the sequence GAAGACGAAAGTCACTTC ((((((....)))..))), the folding enthalpy in data set [1] is -17.5 kcal/mol. Further, the Tm in data set [2] was 35 °C.

Turning to GGAGGCACGAAAGTGTCC (((..(((....)))))), the folding enthalpy in data set [1] was -12.6 kcal/mol. Moreover, in data set [2], the Tm stood at 41 °C.

For the sequence CGACCGCGGAAACGCTCG (((..(((....)))))), the folding enthalpy in data set [1] was -11.2 kcal/mol. Also, the Tm in data set [2] stood at 34 °C.

In the case of GTAGATGGAAACGTCTAC (((((.(....).))))), the folding enthalpy in data set [1] was -31.3 kcal/mol. In addition, the Tm in data set [2] worked out at 43.6 °C.

For the sequence GGTGCACCGAAAGGTACC (((..(((....)))))), the folding enthalpy in data set [1] was -11.6 kcal/mol. In data set [2], the Tm turned out to be 37.6 °C.

Turning to GGTCTGAAAAGACC (((((....))))), in data set [1], the folding enthalpy was -31.1 kcal/mol. Besides, the Tm in data set [2] stood at 61.7 °C.

As to GTAGGGGGAAACTCCTGC (.(((.(....).))).), the folding enthalpy in data set [1] was -20 kcal/mol. For the same sequence, the Tm in data set [2] worked out at 35.5 °C.

With GATCTGTATGCAGATC ((((((....)))))), in data set [1], the folding enthalpy is -38.8 kcal/mol. Also, in data set [2], the Tm came to 54.9 °C.

For the sequence GATCGCAATTGCGATC ((((((....)))))), the folding enthalpy in data set [1] was -31.1 kcal/mol. Moreover, the Tm in data set [2] stood at 67.8 °C.

In the case of CGATCGGAAACGACTCG ((((((....))).))), the folding enthalpy in data set [1] is -31 kcal/mol. Moreover, in data set [2], the Tm is 40.7 °C.

As to GTCGACGAAAGTCATGAC ((((((....)))..))), the folding enthalpy in data set [1] was -15.6 kcal/mol. Moreover, in data set [2], the Tm was 40.7 °C.

As for GATCAATGCCTTGATC ((((((....)))))), in data set [1], the folding enthalpy is -26.2 kcal/mol. In data set [2], the Tm came out at 45.3 °C.

Consider GTGGTCGAAAGACGCAC ((((((....))).))), for which, in data set [1], the folding enthalpy was -16.3 kcal/mol. The Tm in data set [2] was 49.3 °C.

As to GCGACGCGAAAGCTTAGC ((.(.((....)).).)), the folding enthalpy in data set [1] is -24.8 kcal/mol. Further, the Tm in data set [2] came out at 48.9 °C.

For the sequence GCGAGACTCGC ((((...)))), in data set [1], the folding enthalpy was -10.2 kcal/mol. Further, the Tm in data set [2] is 49 °C.

With GATGGCGAAAGCCTTATC ((((((....)))..))), the folding enthalpy in data set [1] is -7.22 kcal/mol. Besides, the Tm in data set [2] amounted to 25.9 °C.

Consider GTAGGCGAAAGCCCGTAC ((((((....)))..))), for which, in data set [1], the folding enthalpy was -8.97 kcal/mol. Besides, the Tm in data set [2] was 31.1 °C.
